Activity calls are given as the source filed them. No cut-off for these calls is given here.
Key:
[1] = target: T1, 5-hydroxytryptamine receptor 2C (Homo sapiens) (UniProt P28335); test: Agonist activity at 5HT2C receptor (unknown origin) expressed in HEK293 cells co-expressing NFAT-RE at 10 uM after 6 to 12 hrs by Bright-Glo luciferase reporter gene assay; type: cell-based
T1 sequence (whole entry): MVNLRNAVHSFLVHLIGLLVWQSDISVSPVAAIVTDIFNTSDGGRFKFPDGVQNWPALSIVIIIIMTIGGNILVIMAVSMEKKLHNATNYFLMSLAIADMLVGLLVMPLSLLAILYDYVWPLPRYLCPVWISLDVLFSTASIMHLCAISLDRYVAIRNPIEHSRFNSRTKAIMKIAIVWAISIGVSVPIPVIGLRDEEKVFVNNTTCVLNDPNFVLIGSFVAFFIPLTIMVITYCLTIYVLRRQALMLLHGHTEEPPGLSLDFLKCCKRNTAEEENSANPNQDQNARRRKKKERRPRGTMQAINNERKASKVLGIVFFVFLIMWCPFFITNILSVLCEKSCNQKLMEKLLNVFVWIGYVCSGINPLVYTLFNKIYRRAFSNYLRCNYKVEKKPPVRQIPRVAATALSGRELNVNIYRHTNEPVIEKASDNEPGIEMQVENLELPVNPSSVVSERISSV
Procedure, shortened: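 Primary screen at 5-HT2C in transiently co-transfected HEK293T (receptor plus NFAT-RE luciferase plasmids, 50,000 cells/well). Compounds tested in triplicate at a final 10 µM in HEPES-buffered HBSS pH 7.4 and incubated 6-12 h. Luminescence read within 5 min of Bright-Glo (1 mg/ml final). Signal normalized to the 5-HT maximal response.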

[2] = target: T1, 5-hydroxytryptamine receptor 2C (Homo sapiens); test: Positive allosteric modulation of 5HT2C receptor (unknown origin) expressed in HEK293 cells co-expressing NFAT-RE assessed as increase in serotonin-induced reponse at 10 uM after 6 to 12 hrs by Bright-Glo luciferase reporter gene assay relative to serotonin; type: cell-based
Procedure, shortened: (§1)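 Transiently co-transfected HEK293T cells expressing 5-HT2A, 5-HT2B or 5-HT2C with NFAT-RE luciferase, 50,000 cells/well. Test compound added first at 10 µM, 1 µM or 100 nM, in triplicate. A 5-HT concentration-response (10 µM to 0.01 nM) followed, then 6-12 h incubation. Bright-Glo luminescence was fitted by non-linear regression, with Emax normalized to 5-HT alone (100%). n=3-4.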

Rattus norvegicus = test: Induction of anorexia in Sprague-Dawley rat assessed as suppression of food intake at 2 pmol, icv measured after 3 to 6 hrs; type: functional, organism-based
Procedure, shortened: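 Adult SD rats (150-200 g) on a 12 h light/dark cycle at 22 °C, cannulated in the right ventricle. Rats were fasted 4 h with free access to water, then dosed i.c.v. with 2 pmol/rat (2 µL) in aCSF vehicle; lorcaserin 2 pmol/rat served as positive control. Weighed pellets were given 10 min later, and remaining food plus spillage was weighed at 3, 6 and 24 h; n=4.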

[3] = target: T2, 5-hydroxytryptamine receptor 2A (Homo sapiens, UniProt P28223); test: Positive allosteric modulation of 5HT2A receptor (unknown origin) expressed in HEK293 cells co-expressing NFAT-RE assessed as increase in serotonin-induced reponse after 6 to 12 hrs by Bright-Glo luciferase reporter gene assay; type: cell-based; procedure, shortened: as §1
5HT2A receptor = 5HT2A receptor (Homo sapiens, UniProt P28223); test: Positive allosteric modulation of 5HT2A receptor (unknown origin) expressed in HEK293 cells co-expressing NFAT-RE assessed as increase in serotonin-induced reponse at 1 uM after 6 to 12 hrs by Bright-Glo luciferase reporter gene assay relative to serotonin; type: cell-based; conditions: HEK293 cells expressing 5HT2A receptor and NFAT-RE reporter; procedure, shortened: as §1
[4] = target: T3, 5-hydroxytryptamine receptor 2C (Homo sapiens, UniProt P28335); test: Positive allosteric modulation of 5HT2C receptor (unknown origin) expressed in HEK293 cells co-expressing NFAT-RE assessed as increase in serotonin-induced reponse after 6 to 12 hrs by Bright-Glo luciferase reporter gene assay; type: cell-based; procedure, shortened: as §1
T3 sequence (P28335 whole entry): T1 sequence (whole entry)

5HT2B receptor = 5HT2B receptor (Homo sapiens, UniProt P41595); test: Positive allosteric modulation of 5HT2B receptor (unknown origin) expressed in HEK293 cells co-expressing NFAT-RE assessed as increase in serotonin-induced reponse at 1 uM after 6 to 12 hrs by Bright-Glo luciferase reporter gene assay relative to serotonin; type: cell-based; conditions: HEK293 cells expressing 5HT2B receptor and NFAT-RE reporter; procedure, shortened: as §1
[5] = target: T1, 5-hydroxytryptamine receptor 2C (Homo sapiens); test: Positive allosteric modulation of 5HT2C receptor (unknown origin) expressed in HEK293 cells co-expressing NFAT-RE assessed as increase in serotonin-induced reponse at 1 uM after 6 to 12 hrs by Bright-Glo luciferase reporter gene assay relative to serotonin; type: cell-based; procedure, shortened: as §1
[6] = target: T2, 5-hydroxytryptamine receptor 2A; test: Agonist activity at 5HT2A receptor (unknown origin) expressed in HEK293 cells co-expressing NFAT-RE after 6 to 12 hrs by Bright-Glo luciferase reporter gene assay; type: cell-based
Procedure, shortened: (§2)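 HEK293T cells transiently co-transfected (PEI) with 0.1 µg/well receptor plasmid (5-HT2A, 5-HT2B or 5-HT2C) plus 0.1 µg/well NFAT-RE luciferase reporter, plated 50,000 cells/well 24 h before treatment. Compounds tested in triplicate from 10 µM down to 0.01 nM in HBSS/20 mM HEPES pH 7.4, incubated 6-12 h. Luminescence read within 5 min of Bright-Glo (1 mg/ml final). RLU fitted by non-linear regression; 5-HT Emax set to 100%.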

[7] = target: T4, 5-hydroxytryptamine receptor 2B (Homo sapiens, UniProt P41595); test: Positive allosteric modulation of 5HT2B receptor (unknown origin) expressed in HEK293 cells co-expressing NFAT-RE assessed as increase in serotonin-induced reponse at 10 uM after 6 to 12 hrs by Bright-Glo luciferase reporter gene assay; type: cell-based; conditions: hek293, 10 µM; procedure, shortened: as §1
[8] = target: T1, 5-hydroxytryptamine receptor 2C (Homo sapiens); test: Agonist activity at 5HT2C receptor (unknown origin) expressed in HEK293 cells co-expressing NFAT-RE after 6 to 12 hrs by Bright-Glo luciferase reporter gene assay; type: cell-based; procedure, shortened: as §2
[9] = target: T4, 5-hydroxytryptamine receptor 2B; test: Agonist activity at 5HT2B receptor (unknown origin) expressed in HEK293 cells co-expressing NFAT-RE after 6 to 12 hrs by Bright-Glo luciferase reporter gene assay; type: cell-based; procedure, shortened: as §2
[10] = target: T4, 5-hydroxytryptamine receptor 2B; test: Positive allosteric modulation of 5HT2B receptor (unknown origin) expressed in HEK293 cells co-expressing NFAT-RE assessed as increase in serotonin-induced reponse after 6 to 12 hrs by Bright-Glo luciferase reporter gene assay; type: cell-based; procedure, shortened: as §1

T4 sequence (P41595 whole entry): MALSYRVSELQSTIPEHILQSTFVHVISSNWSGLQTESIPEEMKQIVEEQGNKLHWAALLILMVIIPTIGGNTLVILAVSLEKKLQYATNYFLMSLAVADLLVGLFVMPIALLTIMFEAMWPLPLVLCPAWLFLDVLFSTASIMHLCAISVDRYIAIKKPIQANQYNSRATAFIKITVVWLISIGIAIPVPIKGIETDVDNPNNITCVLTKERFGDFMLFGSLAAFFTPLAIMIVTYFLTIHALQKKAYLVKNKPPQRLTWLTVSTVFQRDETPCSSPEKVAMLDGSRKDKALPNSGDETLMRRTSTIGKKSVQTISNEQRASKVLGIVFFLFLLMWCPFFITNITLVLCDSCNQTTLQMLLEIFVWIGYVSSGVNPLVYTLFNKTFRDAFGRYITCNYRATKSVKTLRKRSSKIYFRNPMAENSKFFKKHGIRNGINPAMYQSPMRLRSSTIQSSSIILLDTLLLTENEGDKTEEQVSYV
T2 sequence (P28223 whole entry): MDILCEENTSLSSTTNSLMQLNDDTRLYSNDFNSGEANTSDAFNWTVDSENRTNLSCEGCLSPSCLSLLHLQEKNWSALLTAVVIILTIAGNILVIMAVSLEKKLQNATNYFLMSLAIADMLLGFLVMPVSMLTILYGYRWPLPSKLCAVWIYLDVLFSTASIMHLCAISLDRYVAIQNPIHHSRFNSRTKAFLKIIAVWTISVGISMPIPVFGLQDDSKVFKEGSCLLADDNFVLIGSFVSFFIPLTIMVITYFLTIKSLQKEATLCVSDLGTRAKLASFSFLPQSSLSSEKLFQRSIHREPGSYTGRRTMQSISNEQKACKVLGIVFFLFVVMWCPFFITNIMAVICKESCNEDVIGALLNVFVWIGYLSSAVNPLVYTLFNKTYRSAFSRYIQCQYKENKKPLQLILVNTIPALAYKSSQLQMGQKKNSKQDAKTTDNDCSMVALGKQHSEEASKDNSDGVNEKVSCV
Chain of 5HT2B receptor (P41595 whole entry): as the sequence (P41595 whole entry) above
Chain of 5HT2A receptor (P28223 whole entry): as the sequence (P28223 whole entry) above

SMILES | Activity [1] | Activity [2] | other results
O=C(c1ccc(-n2cnc3c(NCc4ccccc4)ncnc32)cc1)C1CC1 | inactive | inactive | –
OC(c1ccc(-n2ccnc2)cc1)C1CC1 (stereo unspecified) | inactive | inactive | –
C[C@H]1CNCCc2ccc(Cl)cc21 | – | – | Activity (Rattus norvegicus): Active
Cc1nc2ccccc2n1-c1ccc(C(O)C2CC2)cc1 (stereo unspecified) | inactive | inactive | –
Nc1cccc2ncn(-c3ccc(C(=O)C4CC4)cc3)c12 | inactive | inactive | –
O=C(c1ccc(Nc2nc3ccc(F)cc3s2)cc1)C1CC1 | inactive | inactive | –
O=[N+]([O-])c1cn(-c2ccc(C(O)C3CC3)cc2)cn1 (stereo unspecified) | inactive | inactive | –
C=CCN1CCN(c2ccc(C(=O)C3CC3)cc2)CC1 | inactive | inactive | –
O=C(c1ccc(N2CCN(Cc3ccc4c(c3)OCO4)CC2)cc1)C1CC1 | inactive | inactive | –
O=C(c1ccc(-n2cnc3ccccc32)cc1)C1CC1 | inactive | inactive | –
Nc1ncnc2c1ncn2-c1ccc(C(=O)C2CC2)cc1 | inactive | inactive | –
O=C(c1ccc(Nc2nc3ccccc3s2)cc1)C1CC1 | inactive | inactive | –
Cc1cccc2sc(Nc3ccc(C(=O)C4CC4)cc3)nc12 | inactive | inactive | –
OC(c1ccc(-n2cnc3ccccc32)cc1)C1CC1 (stereo unspecified) | inactive | inactive | –
OC(c1ccc(-n2cnc3c(NCc4ccccc4)ncnc32)cc1)C1CC1 (stereo unspecified) | inactive | inactive | –
O=C(c1ccc(N2CCN(C(c3ccccc3)c3ccccc3)CC2)cc1)C1CC1 | inactive | inactive | –
O=C(c1ccc(NCCN2CCN(c3ccc(C(=O)C4CC4)cc3)CC2)cc1)C1CC1 | inactive | – | –

SMILES | Activity [1] | Activity [2] | other results
Cc1nc2ccccc2n1-c1ccc(C(=O)C2CC2)cc1 | inactive | inactive | –
Cc1ccc(S(=O)(=O)NCc2cn(C(c3ccc(OCc4ccccc4)cc3)C3CC3)nn2)cc1 (stereo unspecified) | inactive | – | –
OCCCCc1cn(C(c2ccc(OCc3ccccc3)cc2)C2CC2)nn1 (stereo unspecified) | inactive | – | –
O=C(c1ccc(-n2ccnc2)cc1)C1CC1 | inactive | Active | EC50 [3]: 50.1 nM; Emax at 1 µM (5HT2A receptor): 96%; EC50 [4]: 4.27 nM; Emax at 1 µM (5HT2B receptor): 119%; Emax [5]: 143%; Activity [6]: Not Active; Activity [7]: Active; Activity [8]: inactive; Activity [9]: Not Active; EC50 [10]: 1.26 nM
CCCCCc1cn(C(c2ccc(OCc3ccccc3)cc2)C2CC2)nn1 (stereo unspecified) | inactive | – | –
O=C(c1ccc(OCc2ccccc2)cc1)C1CC1 | inactive | – | –
CCOc1ccc2nc(Nc3ccc(C(=O)C4CC4)cc3)sc2c1 | inactive | inactive | –
c1ccc(COc2ccc(C(C3CC3)n3cc(-c4ccccc4)nn3)cc2)cc1 (stereo unspecified) | inactive | – | –
O=C(c1ccc(-n2nnc3ccccc32)cc1)C1CC1 | inactive | inactive | –
O=S(=O)(NCc1cn(C(c2ccc(OCc3ccccc3)cc2)C2CC2)nn1)c1ccc(F)cc1 (stereo unspecified) | inactive | – | –
OCc1cn(C(c2ccc(OCc3ccccc3)cc2)C2CC2)nn1 (stereo unspecified) | inactive | – | –
O=C(c1ccc(Nc2nc3ccccc3[nH]2)cc1)C1CC1 | inactive | inactive | –
Nc1ncnc2c1ncn2-c1ccc(C(O)C2CC2)cc1 (stereo unspecified) | inactive | inactive | –
CC1(C)O[C@@H]2O[C@H]([C@H]3COC(C)(C)O3)[C@@H](OCc3cn(C(c4ccc(OCc5ccccc5)cc4)C4CC4)nn3)[C@H]2O1 (stereo partly specified) | inactive | – | –
O=C(c1ccc(NCCCn2ccnc2)cc1)C1CC1 | – | inactive | –
O=C(c1ccc(-n2cnc([N+](=O)[O-])c2)cc1)C1CC1 | inactive | Active | EC50 [3]: 45.7 nM; Emax at 1 µM (5HT2A receptor): 100%; EC50 [4]: 4.17 nM; Emax at 1 µM (5HT2B receptor): 123%; Emax [5]: 140%; Activity [6]: Not Active; Activity [7]: Active; Activity [8]: inactive; Activity [9]: Not Active; EC50 [10]: 1.26 nM
COc1cc(C(=O)OCc2cn(C(c3ccc(OCc4ccccc4)cc3)C3CC3)nn2)cc(OC)c1OC (stereo unspecified) | inactive | – | –

— ChEMBL document CHEMBL4422637, “Identification of dual role of piperazine-linked phenyl cyclopropyl methanone as positive allosteric modulator of 5-HT2C and negative allosteric modulator of 5-HT2B receptors” (Eur J Med Chem, 2019)
